Data as given in ChEMBL document CHEMBL2040727, “Substituted thiazoles VI. Synthesis and antitumor activity of new 2-acetamido- and 2 or 3-propanamido-thiazole analogs” (2012).

Tests used:
Type in all cases: functional
EKVX = assay: Growth inhibition of human EKVX cells at 10 uM after 48 hrs by coulter counter analysis; conditions: read-out: GI
In short: (§1)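 Single-dose NCI 60-line panel screen of test compounds. Cells grown in RPMI 1640 with 10% FBS. Compounds dissolved in DMSO, then diluted in phosphate buffer saline (final DMSO below 1%). Wells run in duplicate at 6 × 10⁴ cells/ml. Controls held PBS and DMSO at matching dilutions. Incubation 48 h at 37 °C under humidified 5% CO2. Cells diluted tenfold in saline and counted by Coulter counter. Percent growth inhibition taken from mean-graph of treated-cell growth.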

PC-3 = assay: Growth inhibition of human PC3 cells at 10 uM after 48 hrs by coulter counter analysis; conditions: PC-3, 48 h, read-out: GI; in short: as §1
CCRF-CEM = assay: Growth inhibition of human CCRF-CEM cells at 10 uM after 48 hrs by coulter counter analysis; conditions: read-out: GI; in short: as §1
HCC 2998 = assay: Growth inhibition of human HCC2998 cells at 10 uM after 48 hrs by coulter counter analysis; conditions: HCC 2998, 48 h, read-out: GI; in short: as §1
OVCAR-8 = assay: Growth inhibition of human OVCAR8 cells at 10 uM after 48 hrs by coulter counter analysis; conditions: OVCAR-8, 48 h, read-out: GI; in short: as §1
HOP-92 = assay: Growth inhibition of human HOP92 cells at 10 uM after 48 hrs by coulter counter analysis; conditions: HOP-92, 48 h, read-out: GI; in short: as §1
MCF7 = assay: Growth inhibition of human MCF7 cells at 10 uM after 48 hrs by coulter counter analysis; conditions: MCF7, 48 h, read-out: GI; in short: as §1
NCI-H460 = assay: Growth inhibition of human NCI-H460 cells at 10 uM after 48 hrs by coulter counter analysis; conditions: NCI-H460, 48 h, read-out: GI; in short: as §1
786-0 = assay: Growth inhibition of human 786-0 cells at 10 uM after 48 hrs by coulter counter analysis; conditions: 786-0, 48 h, read-out: GI; in short: as §1
SNB-75 = assay: Growth inhibition of human SNB75 cells at 10 uM after 48 hrs by coulter counter analysis; conditions: SNB-75, 48 h, read-out: GI
In short: (§2)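 Single-dose screen in the NCI 60 cell line panel. Cells grown in RPMI 1640 with 10% FBS. Compounds dissolved in DMSO and diluted in phosphate buffered saline, final DMSO under 1%. Duplicate wells seeded from culture at 6 × 10⁴ cells/ml. Incubated 48 h at 37 °C, humidified, 5% CO2. Cells diluted tenfold in saline and Coulter-counted. Percent growth inhibition computed against PBS/DMSO controls.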

T47D = assay: Growth inhibition of human T47D cells at 10 uM after 48 hrs by coulter counter analysis; conditions: read-out: GI; in short: as §2
NCI-H322M = assay: Growth inhibition of human NCI-H322M cells at 10 uM after 48 hrs by coulter counter analysis; conditions: read-out: GI; in short: as §1
SN12C = assay: Growth inhibition of human SN12C cells at 10 uM after 48 hrs by coulter counter analysis; conditions: read-out: GI; in short: as §1
MOLT-4 = assay: Growth inhibition of human MOLT4 cells at 10 uM after 48 hrs by coulter counter analysis; conditions: MOLT-4, 48 h, read-out: GI; in short: as §1
CAKI-1 = assay: Growth inhibition of human Caki1 cells at 10 uM after 48 hrs by coulter counter analysis; conditions: CAKI-1, 48 h, read-out: GI; in short: as §1
NCI-H23 = assay: Growth inhibition of human NCI-H23 cells at 10 uM after 48 hrs by coulter counter analysis; conditions: NCI-H23, 48 h, read-out: GI; in short: as §1
COLO 205 = assay: Growth inhibition of human COLO205 cells at 10 uM after 48 hrs by coulter counter analysis; conditions: COLO 205, 48 h, read-out: GI; in short: as §1
ACHN = assay: Growth inhibition of human ACHN cells at 10 uM after 48 hrs by coulter counter analysis; conditions: read-out: GI; in short: as §1
IGROV-1 = assay: Growth inhibition of human IGROV1 cells at 10 uM after 48 hrs by coulter counter analysis; conditions: IGROV-1, 48 h, read-out: GI; in short: as §1
MDA-MB-435 = assay: Growth inhibition of human MDA-MB-435 cells at 10 uM after 48 hrs by coulter counter analysis; conditions: MDA-MB-435, 48 h, read-out: GI; in short: as §1
BT-549 = assay: Growth inhibition of human BT549 cells at 10 uM after 48 hrs by coulter counter analysis; conditions: BT-549, 48 h, read-out: GI; in short: as §1
SNB-19 = assay: Growth inhibition of human SNB19 cells at 10 uM after 48 hrs by coulter counter analysis; conditions: SNB-19, 48 h, read-out: GI; in short: as §1
SK-MEL-2 = assay: Growth inhibition of human SK-MEL-2 cells at 10 uM after 48 hrs by coulter counter analysis; conditions: SK-MEL-2, 48 h, read-out: GI; in short: as §1
Malme-3M = assay: Growth inhibition of human MALME-3M cells at 10 uM after 48 hrs by coulter counter analysis; conditions: read-out: GI; in short: as §1
HL-60(TB) = assay: Growth inhibition of human HL-60(TB) cells at 10 uM after 48 hrs by coulter counter analysis; conditions: HL-60, 48 h, read-out: GI
In short: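 Cells grown in RPMI 1640 with 10% FBS. Compound was dissolved in DMSO and diluted in PBS (under 1% DMSO final), then added in duplicate wells to culture at 6 × 10⁴ cells/ml. PBS/DMSO vehicle controls were included. Incubated at 37 °C, humidified 5% CO₂, for 48 h. Cells were diluted 10-fold in saline and Coulter-counted. Single-dose NCI-60 screen, read as percent growth inhibition.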

SR = assay: Growth inhibition of human SR cells at 10 uM after 48 hrs by coulter counter analysis; conditions: read-out: GI; in short: as §2
OVCAR-3 = assay: Growth inhibition of human OVCAR3 cells at 10 uM after 48 hrs by coulter counter analysis; conditions: OVCAR-3, 48 h, read-out: GI; in short: as §1
LOX IMVI = assay: Growth inhibition of human LOXIMVI cells at 10 uM after 48 hrs by coulter counter analysis; conditions: read-out: GI; in short: as §1
M14 = assay: Growth inhibition of human M14 cells at 10 uM after 48 hrs by coulter counter analysis; conditions: M14, 48 h, read-out: GI; in short: as §1
SK-MEL-28 = assay: Growth inhibition of human SK-MEL-28 cells at 10 uM after 48 hrs by coulter counter analysis; conditions: SK-MEL-28, 48 h, read-out: GI; in short: as §1
KM12 = assay: Growth inhibition of human KM12 cells at 10 uM after 48 hrs by coulter counter analysis; conditions: KM12, 48 h, read-out: GI; in short: as §1
SF-539 = assay: Growth inhibition of human SF539 cells at 10 uM after 48 hrs by coulter counter analysis; conditions: SF-539, 48 h, read-out: GI; in short: as §1
HCT-116 = assay: Growth inhibition of human HCT116 cells at 10 uM after 48 hrs by coulter counter analysis; conditions: HCT-116, 48 h, read-out: GI; in short: as §1
MDA-MB-468 = assay: Growth inhibition of human MDA-MB-468 cells at 10 uM after 48 hrs by coulter counter analysis; conditions: MDA-MB-468, 48 h, read-out: GI; in short: as §1

Row | Structure (SMILES) | inhibition of growth at 10 µM (EKVX) [%] | inhibition of growth at 10 µM (PC-3) [%] | inhibition of growth at 10 µM (CCRF-CEM) [%] | inhibition of growth at 10 µM (HCC 2998) [%] | inhibition of growth at 10 µM (OVCAR-8) [%] | inhibition of growth at 10 µM (HOP-92) [%] | inhibition of growth at 10 µM (MCF7) [%] | inhibition of growth at 10 µM (NCI-H460) [%] | inhibition of growth at 10 µM (786-0) [%] | inhibition of growth at 10 µM (SNB-75) [%] | inhibition of growth at 10 µM (T47D) [%] | inhibition of growth at 10 µM (NCI-H322M) [%] | inhibition of growth at 10 µM (SN12C) [%] | inhibition of growth at 10 µM (MOLT-4) [%] | inhibition of growth at 10 µM (CAKI-1) [%] | inhibition of growth at 10 µM (NCI-H23) [%] | inhibition of growth at 10 µM (COLO 205) [%] | inhibition of growth at 10 µM (ACHN) [%] | inhibition of growth at 10 µM (IGROV-1) [%] | inhibition of growth at 10 µM (MDA-MB-435) [%] | also measured
1 | CN1CCN(CCC(=O)Nc2nc(-c3ccccc3)cs2)CC1 | < 10 | 10.9 | 14.4 | < 10 | < 10 | 24.5 | 11.8 | < 10 | < 10 | 30.5 | < 10 | < 10 | 17.2 | 35.7 | 15.9 | < 10 | < 10 | < 10 | 10.6 | < 10 | inhibition of growth at 10 µM (BT-549): 16.5%; inhibition of growth at 10 µM (SNB-19): < 10%; inhibition of growth at 10 µM (SK-MEL-2): < 10%; inhibition of growth at 10 µM (Malme-3M): 12.7%; inhibition of growth at 10 µM (HL-60(TB)): 11.6%; inhibition of growth at 10 µM (SR): < 10%; inhibition of growth at 10 µM (OVCAR-3): < 10%; inhibition of growth at 10 µM (LOX IMVI): 11.1%; inhibition of growth at 10 µM (M14): < 10%; inhibition of growth at 10 µM (SK-MEL-28): < 10%; inhibition of growth at 10 µM (KM12): < 10%; inhibition of growth at 10 µM (SF-539): < 10%; inhibition of growth at 10 µM (HCT-116): < 10%; inhibition of growth at 10 µM (MDA-MB-468): < 10%
2 | O=C(CN1CCN(c2ccccc2)CC1)Nc1nc(-c2ccccc2)cs1 | < 10 | 26.3 | 22.7 | < 10 | < 10 | 25.6 | 19.3 | 25 | < 10 | 29.7 | 29.7 | 11.3 | 17.3 | 31.3 | 36.6 | 18.6 | 12.4 | 16.2 | 26.5 | < 10 | inhibition of growth at 10 µM (BT-549): 11.3%; inhibition of growth at 10 µM (SNB-19): 10.1%; inhibition of growth at 10 µM (SK-MEL-2): 11.6%; inhibition of growth at 10 µM (Malme-3M): 23.4%; inhibition of growth at 10 µM (HL-60(TB)): 22%; inhibition of growth at 10 µM (SR): < 10%; inhibition of growth at 10 µM (OVCAR-3): < 10%; inhibition of growth at 10 µM (LOX IMVI): 11.5%; inhibition of growth at 10 µM (M14): 13.6%; inhibition of growth at 10 µM (SK-MEL-28): < 10%; inhibition of growth at 10 µM (KM12): < 10%; inhibition of growth at 10 µM (SF-539): < 10%; inhibition of growth at 10 µM (HCT-116): 17.7%; inhibition of growth at 10 µM (MDA-MB-468): 30.4%
3 | O=C(CCN1CCN(c2ccccc2)CC1)Nc1nc(-c2ccccc2)cs1 | 24.8 | 28.3 | 31.4 | < 10 | 23.6 | 59.6 | 12.7 | 11.3 | 18.1 | 28.6 | 20.4 | 13 | 33.5 | 37.9 | 37.7 | 31.4 | < 10 | 16.4 | 33.5 | 13.4 | inhibition of growth at 10 µM (BT-549): 26.1%; inhibition of growth at 10 µM (SNB-19): 10.3%; inhibition of growth at 10 µM (SK-MEL-2): < 10%; inhibition of growth at 10 µM (Malme-3M): < 10%; inhibition of growth at 10 µM (HL-60(TB)): < 10%; inhibition of growth at 10 µM (SR): 19.9%; inhibition of growth at 10 µM (OVCAR-3): 26.1%; inhibition of growth at 10 µM (LOX IMVI): 25.7%; inhibition of growth at 10 µM (M14): < 10%; inhibition of growth at 10 µM (SK-MEL-28): < 10%; inhibition of growth at 10 µM (KM12): 10.7%; inhibition of growth at 10 µM (SF-539): 15.4%; inhibition of growth at 10 µM (HCT-116): 41.7%; inhibition of growth at 10 µM (MDA-MB-468): 33.4%
